Experimental data: ChEMBL document CHEMBL1145990, “Synthesis and in vitro antitumor activity of phenanthrolin-7-one derivatives, analogues of the marine pyridoacridine alkaloids ascididemin and meridine: structure-activity relationship” (J Med Chem, 2003)
pIC50: −log10 of the molar value.

Legend:
LoVo = assay: In vitro antitumor effects against human LoVo cell lines.; format: functional, cell-based
In short: (§1)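 Cells grown at 37°C in sealed dishes in MEM with 5% FCS, seeded at 40000 cells/mL and allowed 24 h to plate. Six concentrations from 10 µM to 0.1 nM were tested. Growth was read by MTT reduction to formazan at 570 nm (630 nm reference), in sextuplicate. IC50 is the concentration giving 50% growth inhibition versus control, as the mean of three independent assays.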

SW1088 = assay: In vitro antitumor effects against human SW 1088 cell lines.; format: functional, cell-based
Mus musculus = assay: Maximum tolerated dose following single i.p. injection to B6D2F1/jico mice.; format: functional
In short: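 Healthy non-tumour-bearing B6D2F1 mice given one acute intraperitoneal dose at 5, 10, 20, 40, 80 or 160 mg/kg. Three mice per dose group. Survival and body weight recorded for up to 28 days after injection. MTD taken as the highest dose tolerable acutely.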

A549 = assay: In vitro antitumor effects against human A-549 cell lines.; format: functional, cell-based; in short: as §1
U373 MG = assay: In vitro antitumor effects against human U-373MG cell lines.; format: functional, cell-based, U-373MG ATCC; in short: as §1
HCT-15 = assay: In vitro antitumor effects against human HCT-15 cell lines.; format: functional, cell-based; in short: as §1
A-427 = assay: In vitro antitumor effects against human A-427 cell lines.; format: functional, cell-based; in short: as §1
T-24 = assay: In vitro antitumor effects against human T24 cell lines.; format: functional, cell-based; in short: as §1
MCF7 = assay: In vitro antitumor effects against human MCF-7 cell lines.; format: functional, cell-based; in short: as §1
T47D = assay: In vitro antitumor effects against human T-47D cell lines.; format: functional, cell-based; in short: as §1
PC-3 = assay: In vitro antitumor effects against human PC-3 cell lines.; format: functional, cell-based; in short: as §1
J82 = assay: In vitro antitumor effects against human J82 cell lines.; format: functional, cell-based; in short: as §1
U-87 MG = assay: In vitro antitumor effects against human U87MG cell lines.; format: functional, cell-based, U-87MG ATCC; in short: as §1

Structure (SMILES) | pIC50 (LoVo) | pIC50 (SW1088) | MTD (Mus musculus) | pIC50 (A549) | pIC50 (U373 MG) | pIC50 (HCT-15) | pIC50 (A-427) | pIC50 (T-24) | pIC50 (MCF7) | pIC50 (T47D) | pIC50 (PC-3) | pIC50 (J82) | pIC50 (U-87 MG)
COc1cnc2c3c(nccc13)-c1cccnc1C2=O | 6.15 | 7.10 | >160 mg/kg | 7.30 | 7.15 | 7.05 | 7.15 | 7.22 | 7.22 | 5.22 | 7.10 | 6.10 | 7.30
O=C1c2c(Cl)ccnc2-c2nccc3ccnc1c23 | 6.00 | 5.40 | 20 mg/kg | 6.10 | 5.40 | 6.00 | 6.15 | 5.52 | 6.22 | 6.00 | 5.30 | 5.40 | 6.10
COc1ccnc2c1-c1nccc3ccnc(c13)C2=O | 6.52 | 5.70 | 5 mg/kg | 6.52 | 7.00 | 7.00 | 7.15 | 6.52 | 6.70 | 5.52 | 6.05 | 5.70 | 7.00
O=C1c2nccc(O)c2-c2nccc3ccnc1c23 | 5.30 | 5.22 | 10 mg/kg | 5.22 | 5.22 | 5.22 | 5.22 | 5.10 | 5.30 | 5.22 | < 5.00 | 5.22 | 5.10
COc1cnc2c3c(nccc13)-c1ncccc1C2=O | 5.30 | 6.52 | >160 mg/kg | 6.30 | 6.22 | 6.15 | 6.30 | 6.30 | 6.40 | 5.15 | 6.30 | 5.40 | 6.52
COc1ccnc2c1C(=O)c1ncc(OC)c3ccnc-2c13 | 6.10 | 5.52 | 80 mg/kg | 5.30 | 5.70 | 5.52 | 6.10 | 5.70 | 5.70 | 5.30 | 6.10 | 5.30 | 6.10
CN(C)c1cc(Cl)nc2c1-c1nccc3ccnc(c13)C2=O | 5.30 | 5.30 | 40 mg/kg | < 5.00 | 5.22 | 5.30 | 5.22 | 5.22 | 5.22 | 5.40 | < 5.00 | 5.30 | 5.22
COc1ccc2c(n1)C(=O)c1nccc3ccnc-2c13 | 5.30 | 5.30 | 40 mg/kg | 5.05 | 5.22 | 5.22 | 5.22 | 5.22 | 5.30 | 5.22 | 5.22 | 5.30 | 5.22
COc1cnc2c3c(nccc13)-c1c(N(C)C)ccnc1C2=O | 5.52 | 5.22 | >160 mg/kg | 5.52 | 5.30 | 5.52 | 5.52 | 5.30 | 5.40 | 5.40 | 5.22 | 5.22 | 5.52
COc1ccnc2c1-c1nccc3c(OC)cnc(c13)C2=O | 8.10 | 8.10 | 20 mg/kg | 8.30 | 8.15 | 7.40 | 8.22 | 8.05 | 7.52 | 7.22 | 7.40 | 6.70 | 8.10
COc1ccc2c(n1)-c1nccc3ccnc(c13)C2=O | < 5.00 | 5.30 | >160 mg/kg | 5.05 | 5.30 | 5.22 | 5.22 | 5.30 | 5.30 | 5.22 | 5.22 | 5.30 | 5.22
O=C1c2cccnc2-c2nccc3ccnc1c23 | 5.70 | 5.40 | 10 mg/kg | 6.10 | 6.10 | 6.05 | 5.15 | 6.52 | 6.70 | 6.15 | 5.30 | 5.30 | 6.30
CN(C)c1ccnc2c1-c1nccc3ccnc(c13)C2=O | 5.70 | 5.30 | 10 mg/kg | 6.00 | 6.00 | 5.70 | 6.05 | 6.00 | 6.05 | 5.40 | 5.40 | 5.40 | 5.70
COc1cc(OC)c2c(n1)C(=O)c1nccc3ccnc-2c13 | 5.40 | 5.30 | 40 mg/kg | 5.22 | 5.22 | 5.30 | 5.30 | 5.22 | 5.30 | 5.30 | 5.22 | 5.30 | 5.30
COc1ccnc2c1C(=O)c1nccc3ccnc-2c13 | 6.05 | 6.05 | 10 mg/kg | 6.10 | 6.10 | 6.10 | 6.10 | 6.15 | 6.22 | 6.40 | 6.22 | 5.52 | 5.40
O=C1c2ncccc2-c2nccc3ccnc1c23 | 5.70 | 5.30 | 10 mg/kg | 5.52 | 5.40 | 6.22 | 6.15 | 6.10 | 6.22 | 6.10 | 6.05 | 5.30 | 5.22
COc1ccc2c(n1)C(=O)c1ncc(OC)c3ccnc-2c13 | 6.22 | 6.30 | >160 mg/kg | 6.10 | 6.10 | 6.22 | 6.30 | 6.22 | 6.30 | 6.00 | 6.00 | 5.10 | 6.15
